The list is not random: actives were taken first. Their share in the collection is about 3.7%.
JMJD2C inh – inhibitors of human GASC-1 (JMJD2C) demethylase; Q9H3R0; AID 2099; 330,000 compounds, 0.069% hits; GST-JMJD2C(1-420) H3K9me3 demethylation, DELFIA europium; inhibition, % at 2.35 µM;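 active = more than half of a compound's replicate wells show inhibition beyond 50%, single wells judged on their own value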;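 note: signal counts dimethyl H3K9 product captured on neutravidin plate; 0% = median of DMSO wells and 100% = 0.3 times that DMSO median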
SR-BI DiI-HDL act – SR-BI HDL lipid transfer activation; CHO ldlA[mSR-BI] cells, DiI-HDL uptake fluorescence, 3 h; 100 = double the neutral-control signal; activation, % at 12.5 µM; 320,000 compounds, 0.096% hits; AID 504775;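 active = mean replicate activation of at least 60% and every replicate at or above 60%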;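 note: 0% = median plate neutral-control signal and 100% = twice that signal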
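Test system: SR-BI-overexpressing, LDLR-lacking CHO cells. Measured by: DiI fluorescence, bottom read. Medium: Ham's F12 with 0.5% BSA, HEPES 25 mM, pH 7.4. Timing: 3 h uptake period with compound, 37 °C.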
GAA850 FXN act – increases GAA850 frataxin promoter reporter activity; activation, % at 6 µM; 360,000 compounds, 0.56% hits; AID 540364; HEK293 lucGAA850 FXN promoter luciferase reporter, 24 h; percent of 10 µM SAHA response;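 active = activation above the average of all compounds screened plus 3 SD, cutoff fixed separately per campaign, cut at about 7.5% in these data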;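 note: 0% = DMSO wells and 100% = 10 µM SAHA wells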
AHR act – activators of human aryl hydrocarbon receptor. AHR-responsive luciferase reporter cells, luminescence. activation, % at 5 µM. AID 2796. 320,000 compounds, 2.5% hits. P35869; in the data active = activation above about 47%;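 note: 0% = vehicle wells and 100% = reference agonist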
SR-BI DiI inh – inhibitors of mouse SR-BI mediated HDL lipid uptake. Q61009. ldlA[mSR-BI] CHO cells, DiI-HDL uptake fluorescence, 3 h. 320,000 compounds, 0.96% hits. inhibition, % at 12.5 µM. AID 488896;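 active = mean replicate inhibition of at least 70% and a set share of replicates each scoring 70 or more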;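 note: 0% = median of neutral control wells and 100% = median of positive control wells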
Target sequence (Q61009 whole entry, looked up): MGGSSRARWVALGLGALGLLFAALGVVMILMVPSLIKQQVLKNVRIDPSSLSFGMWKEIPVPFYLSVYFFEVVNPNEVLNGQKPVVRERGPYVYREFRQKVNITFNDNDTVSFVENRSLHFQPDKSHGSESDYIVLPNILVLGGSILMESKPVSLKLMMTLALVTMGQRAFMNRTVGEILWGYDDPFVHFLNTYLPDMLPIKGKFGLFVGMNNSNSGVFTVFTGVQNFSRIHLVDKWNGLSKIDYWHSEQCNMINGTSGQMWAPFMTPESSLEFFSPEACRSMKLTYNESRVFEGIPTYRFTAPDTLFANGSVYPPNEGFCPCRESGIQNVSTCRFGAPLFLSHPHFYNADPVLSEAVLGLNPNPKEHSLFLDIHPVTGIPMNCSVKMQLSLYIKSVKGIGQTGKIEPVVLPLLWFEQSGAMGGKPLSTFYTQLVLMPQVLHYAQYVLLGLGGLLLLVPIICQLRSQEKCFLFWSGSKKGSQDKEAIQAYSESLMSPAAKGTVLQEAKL
Active calls of the source: *; . = no result shown.

SMILES	JMJD2C inh	SR-BI DiI-HDL act	GAA850 FXN act	AHR act	SR-BI DiI inh
COc1ccc(N=CC2=C(O)c3ccccc3C2=O)c(OC)c1	-0.8	-31.7	-3.4	53.9*	31.7
CCOc1ncccc1C(=O)Nc1nnc(C)s1	-9.8	11.3	2.9	-3.2	-11.3
C=C(CN(C)C)C(=O)c1ccc(C)cc1C	.	-85.0	-11.6	.	85.0*
Cc1ccc2nc(NC(=O)CCn3c(=O)sc4ccccc43)sc2c1	-3.9	5.3	-0.8	18.4	-5.3
O=C(C[C@H]1C/C=C\C[C@H](NC(=O)OCC2c3ccccc3-c3ccccc32)C(=O)O[C@@H](c2ccccc2)CNC1=O)NCCO	-2.6	-40.5	1.2	-0.4	40.5
Cc1nnc(NC(=O)CSc2nnc(-c3ccccc3)n2C)s1	7.6	0.5	-0.3	-0.5	-0.5
Cc1ccc(S(=O)(=O)N2CCOCC2)cc1NCC(=O)Nc1ccc(OC(F)(F)F)cc1	-2.1	-6.7	0.1	-0.3	6.7
COc1cccc(C(=O)NC(=S)Nc2ccccc2N2CCCCC2)c1	7.6	-37.4	-0.9	73.1*	37.4
O=C(CC1Nc2ccccc2NC1=O)Nc1cc(Cl)cc(Cl)c1 (stereo not drawn)	4.4	-2.7	-0.3	48.5*	2.7
Cc1c(-c2ccc(O)cc2)nc2nc(-c3ccccc3)c(-c3ccccc3)nn12	6.0	.	.	-2.1	.
CCc1nnc(NC(=O)CSc2nnc(Cc3cc(=O)[nH]c(=O)[nH]3)n2-c2cccc(OC)c2)s1	4.8	12.9	0.3	-7.1	-12.9
Cn1c(=O)c(C(=O)NNC(=O)c2ccccc2F)c(O)c2ccccc21	16.9	10.5	2.1	66.4*	-10.5
Fc1ccc(-[n+]2nc(Nc3ccccc3)sc2-c2c3ccccc3cc3ccccc23)cc1	-2.3	-32.2	-4.2	20.3	32.2
C/C(=N\NC(=O)c1c(Cl)c(C)nn1C)c1ccc(NC(=O)C2CCC2)cc1	0.6	-31.0	-1.5	14.0	31.0
Oc1cccc(C2c3[nH]c4ccccc4c3CCN2Cc2ccoc2)c1 (stereo not drawn)	-12.7	-0.7	-0.4	22.4	0.7
CSc1nsc(N/N=C/c2ccccc2)c1C#N	-0.6	-38.6	1.5	60.0*	38.6
CC1(C)CC2CC(C)(CN2S(=O)(=O)c2ccccc2[N+](=O)[O-])C1 (stereo not drawn)	4.8	-6.0	-0.3	-1.7	6.0
O=C1Nc2c(ccc(Cl)c2Cl)C(=O)C1(F)c1ccccc1 (stereo not drawn)	2.5	3.8	0.5	92.3*	-3.8
COc1ccc(/C=C/c2cccc[n+]2C)c(O)c1	-28.1	-10.9	0.3	-3.5	10.9
Clc1ccccc1-c1nn2c(Cn3cnc4ccccc43)nnc2s1	20.9	17.1	-0.8	16.0	-17.1
O=C(N/N=C/c1cccc(O)c1)c1ccc(COc2cccc3cccnc23)cc1	1.5	-37.1	1.4	18.4	37.1
CC(=O)Nc1ccc(NC(=O)C(C)Oc2ccc(C)nc2[N+](=O)[O-])cc1 (stereo not drawn)	8.8	6.0	3.8	-0.2	-6.0
COc1ccc(CN2CCNC(=O)C2CC(=O)NCc2cn3ccc(C)cc3n2)c(OC)c1 (stereo not drawn)	3.5	6.5	1.5	-1.9	-6.5
CC(C)(C)c1ccc(C(=O)NCC(=O)NNC(=O)c2ccccc2O)cc1	10.5	-90.0	3.4	9.5	90.0*
Cc1ccc(-c2cc(-c3ccccc3Cl)[nH]n2)c(O)c1	-7.1	-24.4	4.0	86.2*	24.4
SMILES	JMJD2C inh	SR-BI DiI-HDL act	GAA850 FXN act	AHR act	SR-BI DiI inh
COc1cc(OC)cc(-c2cc(N)n(S(=O)(=O)Cc3ccccc3)n2)c1	-3.0	-20.8	0.6	62.9*	20.8
CCOc1ccccc1N/C(=C(/C(Cl)=C(Cl)Cl)[N+](=O)[O-])n1cncn1	10.7	2.0	0.4	54.1*	-2.0
Cc1ccc(C(=O)N/C(=C/c2ccc(N(C)C)cc2)C(=O)NCC2CCCO2)cc1 (stereo not drawn)	9.1	-17.3	2.4	9.0	17.3
Cc1c(NC(=O)c2ccc(Cl)nc2)cccc1-c1nc2cccnc2s1	-2.5	.	1.2	18.1	.
CCOc1ccc(NC(=O)c2[nH]c(C)c(C(C)=O)c2C)cc1	8.3	-19.1	-3.0	21.1	19.1
COC(=O)CSc1nc(-c2ccc(F)cc2)cc(C(F)(F)F)n1	-0.7	-22.9	-1.5	-1.5	22.9
Cc1ccc(-c2cc3nc(C)cc(C)n3n2)cc1	-7.2	-24.7	5.0	61.9*	24.6
COc1ccc(Br)cc1/C=C/C(=O)Nc1ccc2ccccc2c1	3.0	-50.2	2.2	49.8*	50.2
O=C1Nc2ccccc2/C1=C/c1cnc(-c2ccccc2)[nH]1	8.1	-2.7	5.5	72.6*	2.7
CCOC(=O)N/N=C\C=C\c1ccc2c(c1)OCO2	-0.4	-3.5	2.4	49.5*	3.5

From PubChem BioAssay
